From ChEMBL document CHEMBL5724801, “EUbOPEN Chemogenomics Library - Multiplex” (2024)
Values joined by “and” are separate entries in the source; they are usually repeats but may differ in a detail not shown here. Equal entries are not always repeated.

System: Fibroblast
Experiment: Multiplex assay against human fibroblast
Type: toxicity, cell-based
Outline: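 At seeding, live cells were stained with Hoechst33342, BioTracker Green Microtubule Cytoskeleton Dye, MitoTracker Red and Annexin V Alexa Fluor 680. After compound addition they were imaged on a CQ1 microscope at 37°C and 5% CO2, and CellPathfinder machine-learning gating sorted them into Hoechst high-intensity objects or normal cells, with normal cells further split into healthy, pyknosed or fragmented nuclei and pyknosed cells into mitotic or apoptotic. Tubulin, mitochondrial-mass and membrane-permeability phenotypes are given as per cents of cells with healthy nuclei.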

[1] = 12 h, 1 µM, compound concentration 1 uM
[2] = 12 h, 10 µM, compound concentration 10 uM
[3] = 24 h, 1 µM, compound concentration 1 uM
[4] = 24 h, 10 µM, compound concentration 10 uM
[5] = 48 h, 1 µM, compound concentration 1 uM
[6] = 48 h, 10 µM, compound concentration 10 uM

CCOc1c2c(c(OCC)c3ncccc13)CN(c1ccc(CS(=O)(=O)NC(=O)Cc3ccccc3OC)cc1C)C2=O
Population Apoptotic (%) [1]: 44% and 38%
Population Fragmented Nuclei (%) [1]: 15% and 37%
Population Healthy Nuclei (%) [1]: 68% and 42%
Population Hoechst High Intensity Objects (%) [1]: 0% and 4%
Population Membrane Permeable-Phenotype (%) [1]: 1% and 8%
Population Mitochondria Different-Phenotype (%) [1]: 3% and 2%
Population Mitotic Cells (%) [1]: 55% and 61%
Population Normal (%) [1]: 99% and 95%
Population Pyknosed Nuclei (%) [1]: 15% and 19%
Population Tubulin-Different-Phenotype (%) [1]: 23% and 62%
Total Cell Count [1]: 120 and 111
Population Apoptotic (%) [2]: 35% and 21%
Population Fragmented Nuclei (%) [2]: 15% and 19%
Population Healthy Nuclei (%) [2]: 63% and 50%
Population Hoechst High Intensity Objects (%) [2]: 1% and 3%
Population Membrane Permeable-Phenotype (%) [2]: 1% and 7%
Population Mitochondria Different-Phenotype (%) [2]: 6% and 8%
Population Mitotic Cells (%) [2]: 64% and 78%
Population Normal (%) [2]: 98% and 96%
Population Pyknosed Nuclei (%) [2]: 21% and 29%
Population Tubulin-Different-Phenotype (%) [2]: 27% and 54%
Total Cell Count [2]: 161 and 146
Population Apoptotic (%) [3]: 56% and 46%
Population Fragmented Nuclei (%) [3]: 13% and 37%
Population Healthy Nuclei (%) [3]: 67% and 32%
Population Hoechst High Intensity Objects (%) [3]: 3% and 2%
Population Mitochondria Different-Phenotype (%) [3]: 3%
Population Mitotic Cells (%) [3]: 43% and 53%
Population Normal (%) [3]: 96% and 97%
Population Pyknosed Nuclei (%) [3]: 18% and 29%
Population Tubulin-Different-Phenotype (%) [3]: 23% and 69%
Total Cell Count [3]: 127 and 104
Population Apoptotic (%) [4]: 42%
Population Fragmented Nuclei (%) [4]: 17% and 25%
Population Healthy Nuclei (%) [4]: 66% and 49%
Population Hoechst High Intensity Objects (%) [4]: 3% and 4%
Population Membrane Permeable-Phenotype (%) [4]: 1% and 5%
Population Mitochondria Different-Phenotype (%) [4]: 2%
Population Mitotic Cells (%) [4]: 57%
Population Normal (%) [4]: 96% and 95%
Population Pyknosed Nuclei (%) [4]: 15% and 25%
Population Tubulin-Different-Phenotype (%) [4]: 19% and 50%
Total Cell Count [4]: 171 and 142
Population Apoptotic (%) [5]: 57% and 66%
Population Fragmented Nuclei (%) [5]: 18% and 47%
Population Healthy Nuclei (%) [5]: 66% and 40%
Population Hoechst High Intensity Objects (%) [5]: 3% and 5%
Population Membrane Permeable-Phenotype (%) [5]: 1% and 5%
Population Mitochondria Different-Phenotype (%) [5]: 3% and 7%
Population Mitotic Cells (%) [5]: 42% and 33%
Population Normal (%) [5]: 96% and 94%
Population Pyknosed Nuclei (%) [5]: 15% and 12%
Population Tubulin-Different-Phenotype (%) [5]: 26% and 72%
Total Cell Count [5]: 128 and 105
Population Apoptotic (%) [6]: 71% and 29%
Population Fragmented Nuclei (%) [6]: 16% and 34%
Population Healthy Nuclei (%) [6]: 63% and 45%
Population Hoechst High Intensity Objects (%) [6]: 7% and 9%
Population Membrane Permeable-Phenotype (%) [6]: 1% and 7%
Population Mitochondria Different-Phenotype (%) [6]: 2% and 5%
Population Mitotic Cells (%) [6]: 28% and 70%
Population Normal (%) [6]: 92% and 90%
Population Pyknosed Nuclei (%) [6]: 20%
Population Tubulin-Different-Phenotype (%) [6]: 20% and 51%
Total Cell Count [6]: 171 and 131

COC[C@@H](CC(C)C)NC1=N/C(=C\c2ccc3ncsc3c2)C(=O)N1C
Population Apoptotic (%) [1]: 28.21% and 31.58%
Population Fragmented Nuclei (%) [1]: 27.8% and 24.34%
Population Healthy Nuclei (%) [1]: 58.12% and 69.41%
Population Hoechst High Intensity Objects (%) [1]: 0%
Population Membrane Permeable-Phenotype (%) [1]: 3.73% and 4.27%
Population Mitochondria Different-Phenotype (%) [1]: 9.94% and 6.64%
Population Mitotic Cells (%) [1]: 71.79% and 68.42%
Population Normal (%) [1]: 100%
Population Pyknosed Nuclei (%) [1]: 14.08% and 6.25%
Population Tubulin-Different-Phenotype (%) [1]: 13.66% and 33.18%
Total Cell Count [1]: 277 and 304
Population Fragmented Nuclei (%) [2]: 75.02% and 85.21%
Population Healthy Nuclei (%) [2]: 17.78% and 11.87%
Population Hoechst High Intensity Objects (%) [2]: 13.82% and 16.56%
Population Membrane Permeable-Phenotype (%) [2]: 4.92% and 5.22%
Population Mitochondria Different-Phenotype (%) [2]: 5.46% and 4.48%
Population Mitotic Cells (%) [2]: 87.84% and 51.52%
Population Normal (%) [2]: 86.18% and 83.44%
Population Pyknosed Nuclei (%) [2]: 7.19% and 2.92%
Population Tubulin-Different-Phenotype (%) [2]: 16.94% and 38.81%
Total Cell Count [2]: 1194 and 1353
Population Apoptotic (%) [3]: 32.26% and 29.41%
Population Fragmented Nuclei (%) [3]: 28.52% and 23.81%
Population Healthy Nuclei (%) [3]: 60.56% and 70.41%
Population Hoechst High Intensity Objects (%) [3]: 0%
Population Membrane Permeable-Phenotype (%) [3]: 1.16% and 4.83%
Population Mitochondria Different-Phenotype (%) [3]: 10.47% and 6.28%
Population Mitotic Cells (%) [3]: 67.74% and 70.59%
Population Normal (%) [3]: 100%
Population Pyknosed Nuclei (%) [3]: 10.92% and 5.78%
Population Tubulin-Different-Phenotype (%) [3]: 18.02% and 35.27%
Total Cell Count [3]: 284 and 294
Population Apoptotic (%) [4]: 15.79% and 43.33%
Population Fragmented Nuclei (%) [4]: 73.6% and 85.59%
Population Healthy Nuclei (%) [4]: 21.08% and 11.79%
Population Hoechst High Intensity Objects (%) [4]: 7.03% and 15.44%
Population Membrane Permeable-Phenotype (%) [4]: 6.19% and 3.7%
Population Mitotic Cells (%) [4]: 84.21% and 56.67%
Population Normal (%) [4]: 92.97% and 84.56%
Population Pyknosed Nuclei (%) [4]: 5.32% and 2.62%
Population Tubulin-Different-Phenotype (%) [4]: 36.73% and 51.85%
Total Cell Count [4]: 1153 and 1354
Population Apoptotic (%) [5]: 32.14% and 52.94%
Population Fragmented Nuclei (%) [5]: 34.66% and 16.78%
Population Healthy Nuclei (%) [5]: 57.39% and 77.27%
Population Hoechst High Intensity Objects (%) [5]: 0%
Population Membrane Permeable-Phenotype (%) [5]: 1.98% and 1.36%
Population Mitochondria Different-Phenotype (%) [5]: 7.43% and 5.43%
Population Mitotic Cells (%) [5]: 67.86% and 47.06%
Population Normal (%) [5]: 100%
Population Pyknosed Nuclei (%) [5]: 7.95% and 5.94%
Total Cell Count [5]: 352 and 286
Population Apoptotic (%) [6]: 14.55% and 28.57%
Population Fragmented Nuclei (%) [6]: 76.66% and 86.7%
Population Healthy Nuclei (%) [6]: 18.12% and 11%
Population Hoechst High Intensity Objects (%) [6]: 20.81% and 19.66%
Population Membrane Permeable-Phenotype (%) [6]: 13.61% and 14.18%
Population Mitochondria Different-Phenotype (%) [6]: 1.57% and 10.45%
Population Mitotic Cells (%) [6]: 85.45% and 71.43%
Population Normal (%) [6]: 79.19% and 80.34%
Population Pyknosed Nuclei (%) [6]: 5.22% and 2.3%
Population Tubulin-Different-Phenotype (%) [6]: 27.75% and 50.75%
Total Cell Count [6]: 1331 and 1516
